Measurements from different studies.
Compare with care: the assays were run in different laboratories.
Target: Cyclin-dependent kinase-like 1 (CDKL1, Homo sapiens, UniProt Q00532)

`CN(C)c1nccc(-c2cnc3ncccn23)n1` has a remaining binding of 100% (binding; 1 µM).
For `c1ccc(N2CCN(Cc3nc4ccccc4[nH]3)CC2)nc1`, the remaining binding was 78% (binding, competition with immobilised ligand; 1 µM).
The remaining binding of `O=C(NCCCN1CCOCC1)c1ccc(Nc2ncc(Cl)c(-c3ccc(Cl)s3)n2)cc1` is reported as 36% (binding, competition with immobilised ligand; 1 µM).
For `C[C@@H]1CCN(c2nccc(-c3cnn4ncccc34)n2)C1`, the remaining binding was 70% (binding; 1 µM).
For `COc1cnc(Nc2cccc(S(N)(=O)=O)c2)nc1N1CCN(c2ccccc2)C(=O)C1`, the remaining binding was 92% (binding, competition with immobilised ligand; 1 µM).
For `c1cncc(-c2cccc(Nc3nccc(NC4CCCCC4)n3)c2)c1`, the remaining binding was 70% (binding, competition with immobilised ligand; 10 µM).
`Nc1ncc2c(n1)-c1c([nH]c3ccc(C#CC4CC4)cc13)CCCC2` gave a remaining binding of 81% (binding, competition with immobilised ligand; 1 µM).
With `Cc1cc(-n2nc(Cc3cc(F)cc(C(F)(F)F)c3)nc2C)ccc1C(N)=O` the remaining binding was 71% (cell-free assay, competition with immobilised ligand; 1 µM).
With `CNC(=O)[C@@H]1CC[C@@H](n2c(-c3ccc4cnccc4c3)nc3ccc(C(=O)NCc4cccc(C(N)=O)c4)cc32)C1` the remaining binding was 90% (binding, competition with immobilised ligand; 1 µM).
`O=C(NCCCN1CCOCC1)c1ccc(Nc2nccc(-c3cc4ccccc4s3)n2)cc1` gave a remaining binding of 54% (binding, competition with immobilised ligand; 1 µM).
The remaining binding of `c1cnn2ncc(-c3ccnc(N4CCC45COC5)n3)c2c1` is reported as 59% (binding; 1 µM).
`O=C(NCC1CCOCC1)c1n[nH]cc1NC(=O)c1c(F)cccc1F` gave a remaining binding of 77% (binding, competition with immobilised ligand; 1 µM).
`CCS(=O)(=O)c1cc2cc(C[C@](O)(CC(C)(C)c3ccc(F)cc3C(N)=O)C(F)(F)F)[nH]c2cn1` has a remaining binding of 81% (cell-free assay, competition with immobilised ligand; 1 µM).
The remaining binding of `O=C(c1ccc(Nc2ncc(Cl)c(-c3cc4ccccc4s3)n2)cc1)N1CCC(N2CCCC2)CC1` is reported as 51% (binding, competition with immobilised ligand; 1 µM).
`CC(=O)Nc1c(C(C)=O)c(=O)n(C)c2nc(-c3ccc(Cl)cc3Cl)c(-c3ccc(Cl)cc3)cc12` has a remaining binding of 100% (cell-free assay, competition with immobilised ligand; 1 µM).
`CN(C)c1nccc(-c2cnn3ncccc23)n1` gave a remaining binding of 89% (binding; 1 µM).
The remaining binding of `O=C1NC(c2ccccn2)Sc2ccccc21` (centres unmarked) is reported as 75% (cell-free assay, competition with immobilised ligand; 1 µM).
`N[C@H]1CCN(c2nccc(-c3cnn4ncccc34)n2)C1` gave a remaining binding of 80% (binding; 1 µM).
For `N#Cc1ccc(Nc2ccc3[nH]c(=O)[nH]c3c2)c(Cl)c1`, the remaining binding was 84% (binding, competition with immobilised ligand; 1 µM).
For `F[C@@H]1CCN(c2nccc(-c3cnn4ncccc34)n2)C1`, the remaining binding was 89% (binding; 1 µM).
